From ChEMBL document CHEMBL3351296, “Synthesis, antioxidant and photoprotection activities of hybrid derivatives useful to prevent skin cancer” (Bioorg Med Chem, 2014)

Experiments:
[1] = Antioxidant activity of the compound assessed as reduction in absorbance of DPPH after 60 mins incubation at 1000 uM by DPPH radical scavenging /microplate assay; type: physicochemical; conditions: 1 h
Procedure, shortened: (§1)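 DPPH radical prepared in methanol. Test compounds and standards made as 10 mM DMSO stocks, diluted in methanol, and tested at […]; final DMSO […]. Samples mixed with DPPH in triplicate, kept at 37 °C protected from light, and read at 519 nm after 30 and 60 min. % scavenging = (Abs control − Abs sample)/Abs control × 100.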

[2] = Antioxidant activity of the compound assessed as reduction in absorbance of DPPH after 60 mins incubation at 300 uM by DPPH radical scavenging /microplate assay; type: physicochemical; conditions: 1 h; procedure, shortened: as §1
[3] = Antioxidant activity of the compound assessed as reduction in absorbance of DPPH after 60 mins incubation at 100 uM by DPPH radical scavenging /microplate assay; type: physicochemical; conditions: 1 h; procedure, shortened: as §1
[4] = Antioxidant activity of the compound assessed as reduction in absorbance of DPPH after 60 mins incubation at 35 uM by DPPH radical scavenging /microplate assay; type: physicochemical; conditions: 1 h; procedure, shortened: as §1
[5] = Antioxidant activity of the compound assessed as reduction in absorbance of DPPH after 60 mins incubation by DPPH radical scavenging /microplate assay; type: physicochemical; procedure, shortened: as §1
[6] = In vitro photoprotection of the compound assessed as sun protection factor by Optometric 290S analyzer
Procedure, shortened: (§2)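 Transmittance scans were taken from 290 to 400 nm at 2 nm intervals and compared against a reference scan. SPF, UVA protection factor and UVA/UVB ratio were calculated from the transmittance data.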

[7] = In vitro photoprotection of the compound assessed as UVA protection factor by Optometric 290S analyzer; procedure, shortened: as §2
[8] = In vitro photoprotection of the compound assessed as UVA to UVB ratio by Optometric 290S analyzer; procedure, shortened: as §2

inhibition (INH) [1] [%] | inhibition (INH) [2] [%] | inhibition (INH) [3] [%] | inhibition (INH) [4] [%] | IC50 [5] [µM] | Compound | SPF [6] | UVAPF [7] | Ratio [8]
75.5 | 77.2 | 56.7 | 34.8 | 88.2 | COc1cc(/C=C/C=N/NC(=O)c2ccc(O)cc2)ccc1O | 2 | 2 | 1.2
34.2 | 26.5 | 11.2 | 5.6 |  | O=C(N/N=C/c1cc(O)cc(O)c1)c1ccc(O)cc1 | 5 | 4 | 0.6
31.3 | 20.1 | 10.9 | 7 |  | CC(C)(C)c1ccc(C(=O)N/N=C/c2cc(O)cc(O)c2)cc1 | 4 | 3 | 0.6
65 | 54.4 | 38 | 18.4 | 275 | O=C(N/N=C/c1ccc(O)cc1)c1ccc(O)cc1 | 3 | 2 | 0.8
73.8 | 71.3 | 45.5 | 20.5 | 110 | Oc1ccc(/C=C/c2cc(O)cc(O)c2)cc1 [RESVERATROL] | 2 | 2 | 0.6
2.8 | -2.6 | -1.5 | -3.4 |  | COc1ccc(/C=C/C=N/NC(=O)c2ccc(O)cc2)cc1 | 2 | 2 | 1.1

The remaining lines, values behind:

Compound | inhibition (INH) [1] [%] | inhibition (INH) [2] [%] | inhibition (INH) [3] [%] | inhibition (INH) [4] [%] | IC50 [5] [µM] | SPF [6] | UVAPF [7] | Ratio [8]
COc1ccc(/C=C/C=N/NC(=O)c2ccc(C(C)(C)C)cc2)cc1 | -7.1 | -5.6 | -8.3 | -6.6 |  | 4 | 4 | 1
COc1ccc(C(=O)CC(=O)c2ccc(C(C)(C)C)cc2)cc1 |  |  |  |  |  |  | 39 | 1.8
CC(C)(C)c1ccc(C(=O)N/N=C/c2ccc(O)cc2)cc1 | 38.7 | 28.9 | 15 | 10.2 |  | 2 | 2 | 0.8
CCCCC(CC)COC(=O)C=Cc1ccc(OC)cc1 (configuration not stated) |  |  |  |  |  | 13 |  | 
COc1ccc(C(=O)c2ccccc2)c(O)c1 |  |  |  |  |  | 1 |  | 0.6
O=C1O[C@H]([C@@H](O)CO)C(O)=C1O [ASCORBIC ACID] | 81.2 | 80.7 | 77.9 | 18.8 | 64.2 |  |  | 
COc1cc(/C=C/C=N/NC(=O)c2ccc(C(C)(C)C)cc2)ccc1O | 76.1 | 75.1 | 45.6 | 20 | 110 | 2 | 2 | 1.1
